Variants at the floor of the assay were thinned out.
B1: tRNA (parent)
chain: GUUCCGUUGGCGUAAUGGUAACGCGUCUCCCUCCUAAGGAGAAGACUGCGGGUUCGAGUCCCGUACGGAACG

Variants of: B1
Assay: yeast fitness relative to wild type (ratio to wild type); higher = fitter; tRNA-Arg(CCU), competitive growth, 37 C, YPD
Outline: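 A pool of Saccharomyces cerevisiae strains, each with a tRNA-Arg(CCU) gene variant at the native genomic locus, was competed in YPD at 37°C for 24 hours across six parallel replicates. The variants had been chemically synthesised at a 3% per-site mutation rate over 69 sites, and gene amplicons before and after competition were read by 100-nucleotide paired-end sequencing. Darwinian fitness relative to wild type rested on changes in genotype frequencies. Genotypes required ≥ 100 starting reads, and estimates < 0.5 were set to 0.5.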

Variant | yeast fitness
GUUCCGCUGGCGUAAUGGUAACGCGUCUCCCUCUUAAGGAGAAGACUGCGGGUUAGAGUCCCGUGCGGAACG | ≤ 0.5
GUUCCGUUGGCGUAAUGGUAACGCGUCUCCCUCCUAAGGAGAGGACUGCGGGUUCGAGUCUCGUUCGGAACG | 0.567
GUCCCGUUGGCGUAAUGGUAACGCGUCUCCCUCCUAAGGAGAAGGCUGCGGGUUCGAGUCCCGUACGGAACG | 0.903
GUUCCGUUGGCGUAAUGGUAACGCGACUCCCUCCUAAGGGGAAGACUGCGGGUUCGACUCCCGUACUGAACG | 0.556
GUUCCGUUGGCGUCAUGGUAACGCGUCUCACUCCUAAGGAGAAGACUGCGGGUUCGAGUCCCGUAUGGAGCG | 0.622
GUUCCGUUGGCGCAAUGGUAACCCGUCUCCCUCCUCAGAAGAGGACUGCGGGUUCGAGUCCCGUACGGAACG | ≤ 0.5
GUUCCGUUGGCGUAUUGGUAACGCGUCUCCCUCCUAAGGAGAAGACUGCGGGUUCGAGUCCCGUACCGAACG | 0.657
GUACCGUUGGCGUGAUGGUAACCCGUCUCCCUCCUAAGGAGAAGACUGGGGGUUCGAGUCCCGUACGGAACG | 0.503
GUUCCGUUGGCGUAUUGGUAAGGCGUCUCCUUCCUAAGGAGAAGAGUGCGGGUACGAGUCCCGUACGGAACG | ≤ 0.5
GUUCCGUUGGCGUGAAGGUAACGGGUCUCCCUCCUAAGGAGAAGACUGCGAGUUCGAGUCCCGUACGGAACG | 0.511
GUUCCGAUGGCGUAAUGGUAACGCGUAUCCCUCCUAAGGAGAAGACUGCGGGUUCGAGUCCCGUACGGAACG | 0.665
GUUCCGUUGGUCUAAUGGUAACGCGCCUCCCUCCUAAGGUGAAGACUGCGGGUUCGUGUCCCGUACGGAACG | 0.612
GUUCCGUUGGCGUAAUGGUAACGCGUGUCCCUCCUACGGAGAAGACUCCGGGUUAGAGUCCCAUACGGAACG | 0.526
GUUCUGUUGGCGUAACGGUAACGCGUCUCCCUCCUAAGGAGAAGACUGCGGGUUAGAGUCCCGUACGGAACG | 0.627
GUUUCGUUGGCGUAAUGGUUACGCGUCUCCCUCCUAAGGAGAAGACUGCGGGUUCGAGUCCCGUACGGAACG | 0.988
GUUCGGUUGGCGUAAUGGUAACGCGUCUCCCUCAUAAGCAGAAGACUGCGGAUUCGAAUCCCGUACGGAACG | 0.532
GUUCCAUUGGCGUAAUGGUAACACGUUUCCCUCCUAAGGAGAAGACUGCGGGUUCGAGUGCCGUACAGAACG | ≤ 0.5
GUUCCGUUAGCGUAAUGAUAACGGGUCUCCCUCCUAAGGAGAAGUCUGCGGGUUCGAGUCCCGUACGGAACG | 0.52
GUUCCGUUGGCGUAGUGGUAACGCGUUCCCCUCCUAAGGAGAAGACUGCGGGUUCGAGUCCCGUACGGAACG | 0.731
GUUCCGUUGGCGUAAUGGUAACGCGUAUCCCUCCUAAGGAGAAGACUGCGGGUUCGGGUCCCAUACGGAACG | 0.551
GUUCCGUUGGCGUAAUGGUAACGCGUUUCCCUUCUUAGGAGAAGACUGCGGGUUCGAGUCCCGUACGGAACG | ≤ 0.5
GUUCCGUUGGCGUAAUGGUAACGCGUCUCCCUCCUGAGGAGAAGACUGCGGGUUCGAGUCCCGUAUGGUACG | 0.76
GUUCCGUUGGCGUAAUGGUAACGCGUGUCCAUCCUAAGGAGAAGACUGCGGGUUCGAGUCCCGUACGGAUCG | ≤ 0.5
GUUCCGGUGGCGUAAUGGUAAGGCGUCUCCCUCCUAAGGAGAAGACUGCGGGUUCGAGUCCCGUACGGAACG | 0.726
GUUCCGUUGGCGUAAUGGUAACGCGUCUCUCUCCUAAGGAGAAGACUACGGGUUCGAGUCCCGUACAGAACG | ≤ 0.5

Variant | yeast fitness
GUUCCGUUGGCGUAAUGGUAUCGCGUCUCCGUCCUAAGGAGAAGCCUGCGGGUUCGAGUCCCGUACGGAACG | ≤ 0.5
GUUCCGUUGGCGUAAUGGUAACGCGUCUCCCUCCUAAGGAGAAGUCUGCGGAUUCGAGUCCCGCACGGUACG | ≤ 0.5
GUUCCGUUGGCGUAAUGGUAACGCGUCUCCCUCGUAAGGAGAAGACUGCGGGUUGGAGCUCCGUACUGACCG | ≤ 0.5
GUUCCAUUAGCGUAAUGGUAACGGGUCUCCCUCCAAAGGAGAAGACUCCGGGUUCGAGUCCCGUACGGAACG | ≤ 0.5
GUUCCGUUGGCGUAAUGGUACCGCGUCUCCCUCCUAAGGAGUACACUGCGGGCUCGAGUCCCGUACGGAACG | ≤ 0.5
GUUCCGUUGGCGUACUAGUAACGCGUCUCCCUCCUAAGGAGAAGACUGCGGGUUCGGGUCCCGUGCGGAACG | ≤ 0.5
GUUCCGUUGGCGUAAUGGUAAUGCAUCUCCCUCCUAAGGAGAAGACUGCGGGUUUGAGUCCCGUAUGGAACG | ≤ 0.5
GUUCCGUUGGCGUAAUGGUAACGCGUCUCCUUCCUAAGGAGAAGACUGCGGCUUCGAGUCCCGUUCGGAACG | ≤ 0.5
GUUCCGUUGGCGUAAUGGCAACGCGUCUCCCUCCUAAGGAGAGCCCUGCGGGUUCGAGUCCCGUAUGGAACG | 0.589
GUUCCGUUGGCAUAAUGGUAACGCGUCUCCCCCCUAAGGAGACGACUGCGGGUUCGAGUCCCGUUCGGAACG | ≤ 0.5
GUUCCGUUGGCGUAAUGGUAACGCGUCUCCCUCCUAAGGAGAAGACUGCGGGUUGGAGUGCCGUACGGAACG | ≤ 0.5
GUUCCGUUGGCGUACUGGUAACGCGUCUCCCUCCUAAGGAGAAGACUGCGGGUUCGAGUCCCGAACGGAACG | 0.74
GUUCCGUUGGCGUAAUGCUAGCGCGUCUCCCUCCUAAGGAGAAGACUGCGGGUUCAAGUCCCGUACGGAACG | 0.575
GUUCCGUUGGCGUAAUGGUAACGCGUCUCCCUCCUAAGGAGAAGGGUGCGGGUUCGAGUCCCGUACGGAACG | 0.87
GUUCCGUUGGCGUUAUGGUAACGCGUCUCCCUCCUAAGGAGAAGACUGAGGGUUCGAGUCCCGUACGGAACG | 0.543
GUUCCGUUGGCGUAGUGGUAACGCGUCUCCCUCUUAAGGACAAGACUGUGGGUUCGAGUCCCGUACGGAACG | ≤ 0.5
GUUUCGUUGGCGUAAAGGUAACGCGUCUCCCUCCUAAGGAGAAGACUGCGGGUUCGAGUCCCGUCCGGAACG | 0.612
GUUCCGUUGGCGUAAUGGUAACGCGUCUGCCUCCUAAGGAGAAGAUUGCGGGUUCGAGUCCCGUAUGGAACG | 0.606
GUUCCGUUGGCGUAAUGGUAACGCGUCUCCCCCCUAAGGAGAAGACUGGGGGUUCGAGUCCCGUACGGAACG | 1.02
GUUCCCUUGGCGUAAUGGUGAUGCGUCUCCCUCCUAAGGAGAAGACUGCGGGUUCGAGUCCCGUACGGAACG | ≤ 0.5
GAUCCGUUCGCGUAAUGGUAACGCGUCUCCCUCCAGAGGAGAAGACUGCGGGUUCGAGUCCCGUACGGAACG | ≤ 0.5
GUUCCGUUGGCGAAAAGGUAACGGGUCUCCCUGCUAAGGAGAAGACUGCGGGUUCGAGUCCCGUACGGAACG | ≤ 0.5
GUUCCGUUGGCGUAAUGGUAACGCGUCUGCCUCCUACGGAGAAGACUGCGGGUUCGAGUCCCAUACGGAACG | ≤ 0.5
GUUAGGUUGGCGUAAUGGUGACGCGUCUCCCUCCUAAGGAGAAGACUGCGGGUACGAGUCCUGUACGGAACG | ≤ 0.5
GUGCCGUUGGCGUAAUGGUAACGCGUCUCCCUUCUAAGGAGAAGACUGCGGGUUCGAGUCCCGUACGGAACG | 0.691

Variant | yeast fitness
GUUCAGUUGGCGUAAUGGUAACGCGUCUCCCUCCUAAGGAGAAGACUCCGGGUUCGGGUCCCGUACGGAACG | 0.557
GUUCCCUUGGCGUAAUGGUAACGCAUGUCCCUCCUAAGGAGAAGACUGCGGGUUCGAGUCCCGUACGGAACG | 0.591
GUUCCGUUGGCGUAAUGGUAACGCGUCUCCCUCUUAAGGAGAAGACUGCGGGUUCGGGUCCCGUACGGAACG | 0.737
GUUGCGUUGGCGUAAUGGUAACGCGUCUCCCUCCUAAGGAGUAGACUGCCGGUUCGAGUCCAGUACUGAACG | ≤ 0.5
GUUCCGUUGGGGGAAUGGUAACGCGUCUCCCUCCUAAGGAGAAGACUGCGGGUUCGAGUCCGGUACGGAACG | ≤ 0.5
GUUCCGUUGGUGUAAUGGUAACGCGACUCCCUCCUAAGGAGAUGACUGCGGGUUCGAGUCCCGUCCGGAGCG | ≤ 0.5
GUUCCGUUGGCGUAAGGGUAACGCGUCUCCCUCCUAAGGAGAAGAUUGCGGGCUCGAGUCCCGUACGGCACG | 0.711
GUUCCGUUGGCGUAAUGGUAACGCGUCUCCCUCCUAAGGAGAAGAAUGCGGGUUCGAGUCCCGUCCGGAACG | 0.973
GUUCCGUUGGCGUAAUGGUAACGCGUCUCCCUCCUUAGGAGAAGACUGCGGGGUCGAGUCCCGUACGGAACG | 0.544
GUUCCGUUGGCGUAAUGGUAACGCGUCUCCCUCCUAAGGAGAAGACUGCGCGUUCGAGUUCCAGACGGAACG | ≤ 0.5
GUUCCGUUGGCGUAAUAGUAACGCGUCUCCCUCAUAAGGAGAAGACUGUGGUUUCGAGUCCCGUACGGAACG | ≤ 0.5
GUUCCGUUGGCGUAAUCGUAACGCGUCUCCCUCCUAAGGAGAAGACUGCGGGUUCCGGUCCCGUACGUAACG | 0.571
GUUCCGAUGGCGUAGUGGUAACACAUCUCCCUCCUAAGGAGAAGACUGCGGGUUCGAGUCCCGUACGGCACG | ≤ 0.5
GUUCCGUUGGCGUAAUGGUAACGCGUCUCCCUCCUAAGGAGAAGACUGCAGGUUCGCGUCCCGUACGGAACG | 0.611
GUUCCGUUGGCAUAAUGGUAACGCGUCUCCCUCCUAAGGAGAAGACUGCGAGUUCGAGUCACGUACGGAACG | ≤ 0.5
GGUCCGUUGGCGUAAUGGUAACGCGUCUCCCUCCCAAGGAGCAGACAGCGGGUUCGAGUCCCCUACGGCACG | ≤ 0.5
GUUCCGUUGGCGUAGUGGUAACGCGUCUCCAUCCUAAGGAGAAGACUGCGGGUUCGAGUCCCGUGCGGAACG | ≤ 0.5
GUACCGUUGGGGUCAUGGUAACGGGUCUCCCUCCUAAGGAGAAGACUGCGGGUUCGAGUCCUGUGCGGAACG | 0.595
GUACCGUUGGCGUAAUGGUAACGCGUCUCCCUCUUAAGGAGAAGACUGAGGAUUCGAGUCCCGUACGGAACG | 0.622
GUUCCGUUGGCGUAAUGGUAACGCGUCUGCCUCCUAAGGAGAAGACUGCCGGUUCGAGUCCCGUAAGGAACG | 0.518
GUUCCGUUGGCGUAGUGGUAACGCGUCUCCCUCCUAAGGCGAAGACUGCAGGUUCGAGUCCCGUACGGAACG | ≤ 0.5
GUUCCGUUGGCGUAAUGGUAACGCGUCUCCUUCCCAAGGAGAAGACUGCGGGCUCGAGUCCCGUACGGAACG | ≤ 0.5
GUUCCGUUGGCGUAUAGAUAACGCGUCUCCCUCCUAAGGAGAAGACUGCGGGUUCGAGUUCCGUACGGAACG | ≤ 0.5
GUUCCGUUGCCGUAAUGGUAACGCGUCUCCCUCAUAAGGGGAAGACUGCGGGUUCGAGUCCCGUACGCAACG | ≤ 0.5
GUUCCAUUGGCGUAAAGGUAACGCGUCUCCCUCCUAAGGAGAAGACUGCGGGUUCGAGUCGCGUACUGAACG | ≤ 0.5
